Our source for the cytotoxicity values is ChEMBL document CHEMBL4513216, “Probing the Open Global Health Chemical Diversity Library for Multistage-Active Starting Points for Next-Generation Antimalarials” (ACS Infect Dis, 2020).

A short description of the data set: Toxicity liver stage against HepG2, at 10uM. Also noted: test concentration 10 uM, cell line HepG2-A16-CD81EGFP. Format: cell-based. As to conditions: human, HepG2-A16-CD81EGFP cells; read-out: INHIBITION
The gist of the method:
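Uninfected HepG2-A16-CD81EGFP cells, 3 × 10^3 per well, 1536-well, plated on prespotted compound at 10 μM final, parasite-free screening media added to match infected plates; puromycin 10 μM positive, DMSO 0.5% negative; run in parallel with 48 h PbLuc assay at 37 °C, 5% CO2; viability by CellTiter-Glo luminescence, normalized to controls.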

On to `COc1ncc(C)cc1NC(=O)COCC(F)(F)F`, for which the cytotoxicity at 10 µM is -5.42%.

On to `COC(=O)[C@H]1CCCCN1C(=O)c1cccc(-n2cccn2)c1`, for which the cytotoxicity at 10 µM is -8.29%. In the case of `Cn1nc(CN2CCCC2)c2c1CN(C(=O)Nc1cccc(F)c1)CC2`, the cytotoxicity at 10 µM came out at 5.98%. For the compound `Cc1cc(C)cc(OCCC(=O)N2CCOCC2c2ncon2)c1` (configuration not stated), the cytotoxicity at 10 µM is -8.72%. For the compound `Cc1ccoc1C(=O)N1CC[C@H]2[C@@H]1CCC(=O)N2c1cccnc1`, the cytotoxicity at 10 µM is -70.4%.

As for `COCCN1CCN(CC(=O)N(C)Cc2cccc(F)c2)CC1C` (configuration not stated), the cytotoxicity at 10 µM is -151%. For the compound `Cc1cnn(CC2CCCN2C(=O)c2n[nH]c3ccccc23)c1` (configuration not stated), the cytotoxicity at 10 µM is -9.93%.

For `CCN(c1ccc(C(=O)N2CCCCCC2)cc1)S(=O)(=O)CC`, the cytotoxicity at 10 µM was -2.25%. With `O=c1ccc2c(n1Cc1cccnc1)CCN(C1CCOC1)CC2` (configuration not stated), the cytotoxicity at 10 µM amounted to 9.58%.

With `COc1ccccc1CC(=O)N1CCCC(n2nc(C)cc2C)C1` (configuration not stated), the cytotoxicity at 10 µM was -4.48%. As to `COCCn1/c(=N\C(=O)CN(C)S(C)(=O)=O)sc2cccc(F)c21`, the cytotoxicity at 10 µM is -11.5%. For `O=C(Nc1c(N2CCCC2)cccc1N1CCCC1)c1ccccn1`, the cytotoxicity at 10 µM is -25.7%. Consider `Cn1cc(CN2CCCC3(CCN(C(=O)c4ccoc4)C3)C2)cn1` (configuration not stated), for which the cytotoxicity at 10 µM is -71.9%. For the compound `O=S(=O)(NCCNc1ccc(-n2cccn2)nn1)c1ccccc1`, the cytotoxicity at 10 µM was -8.55%. As for `COc1cccc(OCCn2c(C)c(C)oc2=O)c1`, the cytotoxicity at 10 µM was -7.12%. Consider `OCCOc1cc(F)ccc1NCc1cccc(F)c1F`, for which the cytotoxicity at 10 µM is -6.14%. For `CC(C)C(=O)N1CCN(S(=O)(=O)C2CC2)CC2(CC(=O)N(C)C2)C1` (configuration not stated), the cytotoxicity at 10 µM is 8.4%. Take `c1cnn(CC2CCCN2Cc2cn3ccsc3n2)c1` (configuration not stated): the cytotoxicity at 10 µM is -10.2%. Consider `CC(C)(C)N1CC(C(=O)N2CCN(CCn3cccc3)CC2)CC1=O` (configuration not stated), for which the cytotoxicity at 10 µM was 18.7%. In the case of `Cc1cc(F)ccc1OC1(C(=O)O)CCN(Cc2cccnc2N)CC1`, the cytotoxicity at 10 µM is -1.83%. As to `O=C(C1CCSCC1)N1CC[C@H]2OCC[C@@]2(COCC2CC2)C1`, the cytotoxicity at 10 µM is -1.16%. Regarding `CC(=O)NCCNc1nc(C2CCCC2)nc2c1cnn2C`, the cytotoxicity at 10 µM is 7.39%. Regarding `CCn1cnnc1C1CCN(C(=O)c2cc3c(s2)CCC3)CC1`, the cytotoxicity at 10 µM is -8.93%. `CNC(=O)CNC(=O)c1ccc(-c2scnc2C)nc1`: the cytotoxicity at 10 µM is -4.26%. As to `CCOc1ccccc1N1CCN(CC2(O)CCCNC2)CC1` (configuration not stated), the cytotoxicity at 10 µM was -2.36%. Regarding `N#Cc1ccccc1N1CCCN(CC(=O)Nc2ccc(Cl)cn2)CC1`, the cytotoxicity at 10 µM was -0.539%. With `Cc1cc2n(n1)CC(CNC1CCN(c3ccc(F)cc3)CC1)CN2` (configuration not stated), the cytotoxicity at 10 µM was -10.3%. On to `Cc1cccc(C(=O)N(C)Cc2cc(Br)cs2)n1`, for which the cytotoxicity at 10 µM is -5.1%. Turning to `CCn1c(Nc2ccccc2OC)nc2c(C)nn(C)c2c1=O`, the cytotoxicity at 10 µM came out at 15.8%. On to `CC(C)=Cc1c(-c2ccccc2)ncn1CCN(C)S(C)(=O)=O`, for which the cytotoxicity at 10 µM was -0.334%. Turning to `Cc1ncc(CN(C)C(=O)c2ccc(N3CCOCC3)c(F)c2)s1`, the cytotoxicity at 10 µM is 5.66%. Regarding `Cc1cc(C(=O)N(C)Cc2ccn[nH]2)c(NC(=O)C(C)(C)C)s1`, the cytotoxicity at 10 µM came to 2.72%. On to `NC(=O)c1nnn(-c2ccc(Br)cc2)n1`, for which the cytotoxicity at 10 µM worked out at 6.56%. For the compound `O=C(C1SCCc2sccc21)N1CCN(CC(F)F)CC1` (configuration not stated), the cytotoxicity at 10 µM was -4.5%.

`CC(NCCCn1cccn1)c1ccc(N2CCCS2(=O)=O)cc1` (configuration not stated): the cytotoxicity at 10 µM is -0.828%. For `COc1ccc(CN2CC[C@@H](N)[C@@H](OC)C2)cc1Cn1cncn1`, the cytotoxicity at 10 µM was -3.7%. For `O=C(O)C1CN(c2cncc(Cc3ccccc3F)n2)C1`, the cytotoxicity at 10 µM came out at 5.7%. `CS(=O)(=O)CCCNC1CCCN(Cc2noc(C3CC3)n2)C1` (configuration not stated): the cytotoxicity at 10 µM was found to be 1.15%. Consider `CCOC(=O)c1sc2ccsc2c1CNC(=O)CC`, for which the cytotoxicity at 10 µM is -5.7%. Next, `CCOc1ccccc1C(=O)NS(=O)(=O)c1ccc2c(c1)OCCCO2`: 5.04%; `COC1CCN(S(=O)(=O)N2CC(c3ccccc3)C(C)(C)C2)CC1` (configuration not stated): 3.64%; `Cc1ccc(C)c(C(=O)NCC(c2cccn2C)N2CCCCCC2)c1` (configuration not stated): 5.64%. On to `CC(=O)NCCNC(=O)c1cnc(-c2ccc(C)cc2C)s1`, for which the cytotoxicity at 10 µM was -7.95%. Then `O[C@H]1CN(CCCOc2ccccc2F)CC[C@@]12CCCO2`, with 3.06%; and `Cc1cc(CNC(=O)NC(C)(CO)C2CC2)c(C)s1` (configuration not stated), with 3.46%. As for `CO[C@H]1CO[C@@]2(CCCN(S(=O)(=O)c3ccccc3)C2)C1`, the cytotoxicity at 10 µM was -81.9%. Then `O=C(O)c1ccccc1-c1ccc(CN2CCC(CO)C2)cc1` (configuration not stated), with -14.6%; and `O=C(N[C@@H]1CN(Cc2ccc(F)cc2)C[C@H]1O)c1cscn1`, with -11.7%; and `Cc1c(-c2ccncc2)n[nH]c1NC(=O)CCOC(C)C`, with 6.58%. As to `c1ccc2c(c1)CCN(c1nc(N3CCOCC3)c3nn[nH]c3n1)C2`, the cytotoxicity at 10 µM was determined as 11.6%. `Cc1cc(CNC(=O)CN2CCN(C(=O)OC(C)(C)C)CC2)ccc1F`: the cytotoxicity at 10 µM was -11.2%. For `Cc1ccc(C(=O)N2CCN(S(C)(=O)=O)CC2)cc1N1CCNC1=O`, the cytotoxicity at 10 µM is -5.07%. For `COC(=O)C1CN(Cc2cc(F)ccc2Br)CCO1` (configuration not stated), the cytotoxicity at 10 µM is -5.51%. On to `CC(=O)N1CCC[C@H]1C(=O)NCCOc1cccc(Cl)c1`, for which the cytotoxicity at 10 µM is -8.78%.

On to `COc1ccc2c(c1)NC(=O)C2OC(=O)CCc1ccc(F)cc1` (configuration not stated), for which the cytotoxicity at 10 µM was -4.71%. In the case of `COCCN1C[C@@H](C)[C@@]2(COCCN(C(=O)Cc3ccccc3)C2)C1`, the cytotoxicity at 10 µM was -12.4%. With `c1c[nH]c(CN2CCC3(CC2)COCCN(CCN2CCCC2)C3)c1`, the cytotoxicity at 10 µM was -3.86%.

Turning to `CSc1nc2ccsc2c(=O)n1CC(=O)NC1CCCCC1`, the cytotoxicity at 10 µM worked out at 4.45%. Turning to `Cc1ccc(N(C)C2CCCN(C(=O)Nc3ccc(F)cc3F)C2)cc1` (configuration not stated), the cytotoxicity at 10 µM was -8.19%. Turning to `CC(=O)N(C)CC(=O)NCC1(c2c(F)cccc2F)CCCC1`, the cytotoxicity at 10 µM was -3.86%. Then `CCCc1nc(CN2CCN(CC(O)c3ccccc3)CC2)no1` (configuration not stated), with -2.89%; and `Cc1[nH]c2ccccc2c1-c1ccnc(NCCN2CCCCC2)n1`, with -1.36%. `CC(C#N)CN(C)C(=O)c1cn(-c2ccc(Br)cc2)cn1` (configuration not stated): the cytotoxicity at 10 µM was determined as 13.6%. Next, `N#Cc1csc(CNCCOc2ncccc2Cl)c1`: 8.01%; `Cn1cc(C(=O)OC2CN(c3nc4c(C(F)(F)F)cccc4s3)C2)nn1`: -11.8%; `CCCc1noc(CCCC(=O)N2CCCC(n3ccnc3C)C2)n1` (configuration not stated): -2.5%.

For `CC(C)(C)OC(=O)N1CC(CC(=O)NCc2ccnc(C3CC3)c2)C1`, the cytotoxicity at 10 µM came out at 5.54%. For `Nc1nc(CN2CCN(c3nccs3)CC2)cs1`, the cytotoxicity at 10 µM worked out at 4.79%. Regarding `O=C(C1CCCC1)N1CCC(c2ccnc(Nc3cnccn3)n2)C1` (configuration not stated), the cytotoxicity at 10 µM is -24.6%. Take `Cc1cnn(CCNCc2ccccc2OCc2cccnc2)c1`: the cytotoxicity at 10 µM is 3.8%. Next, `CCC(NC(=O)NCc1ccoc1C)c1c(C)nn(C)c1C` (configuration not stated): -1.44%; `Cc1noc(-c2cccnc2N(C)Cc2cscn2)n1`: -4.23%.
